One series has as its system Vero. The series is described as follows: Cytotoxicity against african green monkey Vero cells. The format is cell-based, Chlorocebus sabaeus. In a few lines:
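Mammalian cells (Vero, LLC-PK11, SK-MEL, KB, BT-549, SK-OV-3) exposed to compound; viable cells counted by Neutral Red dye uptake; IC50 taken from dose-response curves.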

The subject of another series is BT-549. The series is described as follows: Cytotoxicity against human BT549 cells assessed as viable cells by neutral red dye method. The format is functional, cell-based.
The subject of series [1] is Plasmodium falciparum. As to the kind of experiment: Antimalarial activity against chloroquine-sensitive Plasmodium falciparum D6 infected in RBC assessed as parasite LDH activity after 72 hrs. The conditions noted are these: D6, 72 h. Format: functional, organism-based.
Series [2] can be described thus: Selectivity index, ratio of IC50 for african green monkey Vero cells to IC50 for chloroquine-resistant Plasmodium falciparum W2. The conditions noted are these: read-out: Ratio IC50. Format: toxicity, cell-based. The essentials:
(§1)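 Selectivity index is the IC50 for Vero-cell cytotoxicity (Neutral Red viability) divided by the IC50 against P. falciparum D6 or W2 (from dose-response curves).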

The next series has as its system SK-MEL. As to the kind of experiment: Cytotoxicity against human SK-MEL cells assessed as viable cells by neutral red dye method. Format: functional, cell-based.
Series [3] in a line: Selectivity index, ratio of IC50 for african green monkey Vero cells to IC50 for chloroquine-sensitive Plasmodium falciparum D6. The format is toxicity, cell-based. The note with it: read-out: Ratio IC50. The essentials:
as §1

Another series has as its system KB. The series is described as follows: Cytotoxicity against human KB cells assessed as viable cells by neutral red dye method. The format is functional, cell-based.
Series [4] concerns Lactuca sativa. The series is described as follows: Phytotoxic activity against Lactuca sativa cv. L. at 1.62 mM. The format is functional, organism-based. In a few lines:
(§2)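 Compound (1 mg) dissolved in 100 μL acetone; 20 μL spotted on filter paper, air-dried 30 min. Paper placed in well, 200 μL water added. Bentgrass (Agrostis stolonifera) or lettuce (Lactuca sativa cv. L., Iceberg) seeds used. Solvent controls treated identically. Growth scored visually from 0 (no effect) to 5 (no growth).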

The next series relates to Leishmania donovani. As to the kind of experiment: Antileishmanial activity against Leishmania donovani promastigotes. Format: functional, organism-based. In a few lines: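 Compounds were tested in vitro on cultured L. donovani promastigotes, with pentamidine and amphotericin B as standard controls. IC50 and IC90 (50% and 90% growth inhibition) were computed from growth-inhibition curves.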

For series [5], the system named is Agrostis stolonifera. As to the kind of experiment: Phytotoxic activity against Agrostis stolonifera at 1.62 mM. Format: functional, organism-based. In a few lines:
as §2

Series [6] is described as follows: Cytotoxicity against pig LLC-PK11 cells assessed as viable cells by neutral red dye method. The format is cell-based. The note with it: Sus scrofa.
Another series has as its system SK-OV-3. The series is described as follows: Cytotoxicity against human SKOV3 cells assessed as viable cells by neutral red dye method. Format: functional, cell-based.
Series [7] deals with Plasmodium falciparum. The series is described as follows: Antimalarial activity against chloroquine-resistant Plasmodium falciparum W2 infected in RBC assessed as parasite LDH activity after 72 hrs. Format: functional, organism-based. The conditions noted are these: W2, 72 h.
A further series concerns Nakaseomyces glabratus. The series is described as follows: Antifungal activity against Candida glabrata ATCC 90030 by broth dilution method. The format is functional, organism-based. In a few lines: (§3)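 Broth dilution run as a modified CLSI susceptibility method. Amphotericin B was included as the antifungal drug control in each assay.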
The next series concerns Cryptococcus neoformans. As to the kind of experiment: Antifungal activity against Cryptococcus neoformans ATCC 90113 by broth dilution method. The format is functional, organism-based. In a few lines:
as §3

The next series has as its system Pichia kudriavzevii. As to the kind of experiment: Antifungal activity against Candida krusei ATCC 6258 by broth dilution method. Format: functional, organism-based. The essentials: as §3
(In general: Broth dilution looks for growth in wells or tubes with falling amounts of substance.)

For a further series, the system named is Candida albicans. As to the kind of experiment: Antifungal activity against Candida albicans ATCC 90028 by broth dilution method. Format: functional, organism-based. The essentials:
as §3

For a further series, the system named is Aspergillus fumigatus. The series is described as follows: Antifungal activity against Aspergillus fumigatus ATCC 90906 by broth dilution method. Format: functional, organism-based. The essentials: as §3
Series [8] relates to Agrostis stolonifera. The series is described as follows: Phytotoxic activity against Agrostis stolonifera at 1.73 mM. Format: functional, organism-based. In a few lines:
as §2

The test system of series [9] is Lactuca sativa. As to the kind of experiment: Phytotoxic activity against Lactuca sativa cv. L. at 1.73 mM. The format is functional, organism-based. The essentials: as §2
Series [10] has as its system Staphylococcus aureus. As to the kind of experiment: Antimicrobial activity against methicillin-resistant Staphylococcus aureus ATCC 33591 by CLSI M7-A5 method. Format: functional.
The test system of series [11] is Lactuca sativa. As to the kind of experiment: Phytotoxic activity against Lactuca sativa cv. L. at 1.87 mM. Format: functional, organism-based. The essentials: (§4)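 Seeds were bentgrass (Agrostis stolonifera) and lettuce (cv. Iceberg), in multiwell plates. Compound was dissolved at 1 mg per 100 μL acetone, and a 20 μL aliquot was dried onto filter paper for 30 min under airflow. Water was then added. Acetone solvent controls were handled identically. Growth was scored visually from 0 (no effect) to 5 (no growth).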

For series [12], the system named is Agrostis stolonifera. As to the kind of experiment: Phytotoxic activity against Agrostis stolonifera at 1.87 mM. Format: functional, organism-based. The essentials:
as §4

Series [13] has as its system Staphylococcus aureus. The series is described as follows: Antimicrobial activity against methicillin-sensitive Staphylococcus aureus ATCC 29213 by CLSI M7-A5 method. Format: functional.
Where [14] appears, read: Chlorocebus sabaeus, Vero, read-out: IC50.

Converted amounts (≈) assume the structure as drawn. The source made the active and inactive calls. The calls are words filed in the database; no cut-off is given here.

In the case of `CCN(CC)CCCC(C)Nc1ccnc2cc(Cl)ccc12` (configuration not stated) [CHLOROQUINE], the IC50 entry in the series with Vero (vero) is “Non-toxic”.
In the case of `COc1c(C[C@@H](C)OC(C)=O)c2c3c(C[C@@H](C)OC(C)=O)c(OC)c(=O)c4c(O)cc5c(c6c(cc(O)c(c1=O)c62)OCO5)c43`, the IC50 turned out to be 8.7 µM with BT-549; 2.75 µM in the series on Plasmodium falciparum [1]; 4.9 µM in the series on SK-MEL; 8.7 µM with KB; 3.1 µM in the series with Leishmania donovani; 4.53 µM in the series on Vero (setting [14]). Also, the IC50 in [6] stood at 9.4 µM; in the series on SK-OV-3 it was 4.8 µM; in the series with Plasmodium falciparum [7], 1.94 µM. Further, the selectivity ratio came to 2.3 in series [2] and 1.6 in series [3]. In addition, the result in the series with Lactuca sativa [4] and in the series on Agrostis stolonifera [5] was Active. This compound gave an IC90 with Leishmania donovani of 9.7 µM.
In the series on Leishmania donovani, `C[C@@H]1[C@H](O)[C@@H](C)/C=C/C=C/C=C/C=C/C=C/C=C/C=C/[C@H](O[C@@H]2O[C@H](C)[C@@H](O)[C@H](N)[C@@H]2O)C[C@@H]2O[C@](O)(C[C@@H](O)C[C@@H](O)[C@H](O)CC[C@@H](O)C[C@@H](O)CC(=O)O[C@H]1C)C[C@H](O)[C@H]2C(=O)O` [AMPHOTERICIN B] displayed an IC50 of 0.18 µM and an IC90 of 0.38 µM.
With `CC[C@@H](C)[C@H]1O[C@@H](c2c(O)c(-c3ccccc3)cn(O)c2=O)[C@H](C)C[C@@H]1C` [SEPTORIAMYCIN A], the outcome with Nakaseomyces glabratus, in the series on Cryptococcus neoformans, with Pichia kudriavzevii, in the series on Candida albicans and in the series on Aspergillus fumigatus was Active. The same compound yielded an IC50 in the series on Leishmania donovani of 0.11 µM. In addition, it took 0.29 µM to reach the 90% level in the series on Leishmania donovani (IC90).
`C[C@@H]1CC[C@H]2[C@@H](C)C(=O)O[C@@H]3O[C@@]4(C)CC[C@@H]1[C@]32OO4` [ARTEMISININ]: the results for the IC50 in the series on Plasmodium falciparum [1] and in the series on Vero (vero) were 0.02 µM and “Non-toxic”, respectively.
In the series on Leishmania donovani, `N=C(N)c1ccc(OCCCCCOc2ccc(C(=N)N)cc2)cc1` [PENTAMIDINE] showed an IC50 of 2.9 µM and an IC90 of 5.58 µM.
Regarding `CC[C@@H](C)[C@H]1O[C@@H](c2c(OC)c(-c3ccccc3)c[n+]([O-])c2OC)[C@H](C)C[C@@H]1C`, the IC50 was 6.76 µM in the series on Plasmodium falciparum [1], “Non-toxic” in the series on Vero (vero) and 6.51 µM in the series on Plasmodium falciparum [7]. Moreover, the values for the selectivity ratio in series [2] and in series [3] were more than 1.2 and more than 1.1, respectively.
As to `COc1c(C[C@@H](C)OC(C)=O)c2c3c(C[C@@H](C)O)c(OC)c(=O)c4c(O)cc5c(c6c(cc(O)c(c1=O)c62)OCO5)c43`, the IC50 in the series on BT-549 amounted to 8.6 µM; with Plasmodium falciparum [1], 2.78 µM; in the series with SK-MEL, 3.8 µM; in the series with KB it was 8.5 µM; in the series with Leishmania donovani, 1.7 µM; in the series with Vero (setting [14]) it was 5.21 µM. Also, the IC50 came out at 10.1 µM in [6], 4 µM with SK-OV-3 and 3.12 µM in the series on Plasmodium falciparum [7]. Moreover, the result with Agrostis stolonifera [8] and in the series on Lactuca sativa [9] was Active. Further, the results for the selectivity ratio in [2] and in [3] were 1.7 and 1.9, respectively.
`COc1c(C[C@@H](C)O)c2c3c(C[C@@H](C)O)c(OC)c(=O)c4c(O)cc5c(c6c(cc(O)c(c1=O)c62)OCO5)c43`: the IC50 in the series with BT-549 came to 10.8 µM; in the series on Plasmodium falciparum [1], 1.08 µM; in the series on SK-MEL it was 3.6 µM; in the series with KB, 7.1 µM; in the series with Leishmania donovani it was 1.14 µM; in the series with Vero (setting [14]), 5.24 µM. Besides, the IC50 amounted to 3.9 µM in series [6], 3.7 µM in the series on SK-OV-3 and 1.62 µM with Plasmodium falciparum [7]. Besides, the results for the MIC in the series on Staphylococcus aureus [10] and with Staphylococcus aureus [13] were 9.4 µM (≈ 5.02 µg/mL) and 4.7 µM (≈ 2.51 µg/mL), respectively. Also, the outcome in the series with Lactuca sativa [11] and in the series on Agrostis stolonifera [12] was Active. For the same compound, the selectivity ratio in series [2] was 3.2; in series [3], 4.8. The compound further yielded an IC90 with Leishmania donovani of 2.81 µM.

In general, IC50 refers to the concentration that inhibits the measured activity by half. In general, IC90 refers to the concentration needed for an effect of 90%. A word on the MIC: it is the lowest concentration found to suppress growth.

These data come from ChEMBL document CHEMBL2046333, “Antiprotozoal and antimicrobial compounds from the plant pathogen Septoria pistaciarum” (J Nat Prod, 2012).
